According to PubChem BioAssay:
The source made the active and inactive calls.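 How the source made its calls, unless noted: active means inhibition above 20% together with a positive visual image hit; inconclusive means visual image hit but inhibition not above 20%; inactive means no visual image hit.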

Legend:
[1] = inhibitors of TNFa-induced NFkB p65 translocation, primary screen, imaging, HUVEC, MLSMR starter and 10KST1 sets (AID 438); conditions: HUVEC TNFa-induced p65 nuclear translocation; cell count: measured here: nuclei count (cytotoxicity indicator), at 2.08 µM; inhibition: at 2 µM, stronger effect = higher value, 0% TNFa-plus-vehicle, 100% no-TNFa wells;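 further: compound added about 3h40 before a 20 min TNFalpha stimulation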;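 on inhibition: signal is the nuclear over cytoplasmic p65 intensity ratio per well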
[2] = reduction of polyQ htt aggregates in cells – imaging, exon1htt(103Q)mCFP cells, high-content imaging, primary screen (AID 483;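 active means visual image review flags a hit and inhibition of aggregation exceeds 20%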;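 further: compound exposure lasted 3 days before fixation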;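 on nuclei count: percent of the per-plate median nuclei count of sample wells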); conditions: exon1htt(103Q)mCFP cell line, aggregate imaging, at 2 µM; inhibition of aggregation: stronger effect = higher value; nuclei count: measured here: cell count, toxicity
[3] = endothelial E-selectin expression blockers – imaging, HUVEC, immunofluorescence, MLSMR starter and 10KST1 sets, primary screen (AID 487;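 active means visually confirmed hit in the image check and inhibition above 20%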;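 on inhibition: signal is fraction of cell area covered by stained E-selectin grains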;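 on nuclei count: 100% = median nuclei count of all wells on the same plate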); conditions: HUVEC TNFalpha-induced E-selectin immunofluorescence imaging, at 2 µM; inhibition: stronger effect = higher value; nuclei count: measured here: cell number, toxicity
[4] = target: Voltage-gated potassium channel subunit beta-2 (Rattus norvegicus) (UniProt P62483); assay: inhibitors of rat Kvbeta2 reductase activity – biochemical, NADPH fluorescence, primary screen (AID 622;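 active means fluorescence slope higher than the sample average by over 3 SD, cut at about -0.22 in these data, passing the limit was not always enough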;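 further: slope of raw intensity against log time taken from 70 to 1610 s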); conditions: recombinant KvBeta, 4-cyanobenzaldehyde reduction, at 10 µM, stronger effect = higher value
[5] = target: Voltage-gated potassium channel subunit beta-2 (Rattus norvegicus) (UniProt P62483); assay: enhancers of rat Kvbeta2 NADPH turnover – biochemical, NADPH fluorescence, primary screen (AID 623;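 active means NADPH fluorescence slope more negative than the mean of all samples by about 3 SD, 99.7% confidence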;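 further: fluorescence intensity change per second fitted from 20 to 320 s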); conditions: Recombinant KvBeta, NADPH fluorescence decrease slope, 10 min; at 10 µM; stronger effect = lower value
[6] = target: Muscarinic acetylcholine receptor M4 (Homo sapiens) (UniProt P08173); assay: M4-linked GIRK flux change, two-sided – cell-based, HEK293 M4/GIRK, thallium flux, BTC-AM, M4 allosteric agonist project, primary screen (AID 625;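 active means fluorescence slope after compound addition differing from the mean of all tested samples at 99.7% confidence, mostly higher but some lower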;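 further: thallium influx through GIRK channels coupled to M4 in HEK293 cells with BTC-AM dye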); conditions: at 10 µM, actives lie on both sides
Method in brief: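 Material: HEK293 cells with M4 receptor and GIRK channels; Times: cells overnight at 37 °C, BTC-AM loading 1 h, reads 2 min total; Technique: kinetic BTC-AM fluorescence sampled at 1 Hz, 10 s pre-addition baseline; Read-out basis: slope over 15–24 s of trace normalized to starting intensity; Controls: carbachol positive, DMSO negative.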

[7] = blockers of RIG-like receptor reporter activation – cell-based, Sendai virus stimulus, luciferase, 10K MLSCN set, TLR/RLR signaling modifier project, primary screen (AID 602276;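 active means inhibition at or above 50% at 10 µM; inactive means inhibition below 50%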;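 further: firefly luciferase from ISG56 promoter only with Renilla not read in this screen; 0% = Sendai virus plus DMSO and 100% = medium plus DMSO without virus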); conditions: HEK293 RL24 IRF3 luciferase reporter, at 10 µM, stronger effect = higher value
[8] = TLR3 IRF3 reporter activation blockers – cell-based, poly I:C stimulus, luciferase, 10K MLSCN set, primary screen (AID 602277;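 active means inhibition of the reporter signal at or above 50%; inactive means inhibition below 50%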); conditions: HEK293-TLR3 RL24 IRF3 luciferase reporter, at 10 µM, stronger effect = higher value

Muscarinic acetylcholine receptor M4 (Homo sapiens), sequence (P08173 whole entry, looked up): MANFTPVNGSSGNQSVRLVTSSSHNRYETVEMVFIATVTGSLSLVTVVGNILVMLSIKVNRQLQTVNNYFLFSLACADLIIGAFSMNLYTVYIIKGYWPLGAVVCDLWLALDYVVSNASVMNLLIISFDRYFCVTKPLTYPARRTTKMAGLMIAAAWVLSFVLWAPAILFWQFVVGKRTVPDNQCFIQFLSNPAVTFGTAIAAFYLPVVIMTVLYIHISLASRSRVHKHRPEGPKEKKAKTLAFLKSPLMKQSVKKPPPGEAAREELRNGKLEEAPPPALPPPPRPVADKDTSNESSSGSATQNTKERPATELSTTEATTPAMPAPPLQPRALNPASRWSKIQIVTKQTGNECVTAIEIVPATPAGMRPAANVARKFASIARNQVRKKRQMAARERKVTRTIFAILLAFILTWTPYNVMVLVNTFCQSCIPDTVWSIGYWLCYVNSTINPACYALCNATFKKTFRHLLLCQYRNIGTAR
Voltage-gated potassium channel subunit beta-2 (Rattus norvegicus), sequence (P62483 whole entry, looked up): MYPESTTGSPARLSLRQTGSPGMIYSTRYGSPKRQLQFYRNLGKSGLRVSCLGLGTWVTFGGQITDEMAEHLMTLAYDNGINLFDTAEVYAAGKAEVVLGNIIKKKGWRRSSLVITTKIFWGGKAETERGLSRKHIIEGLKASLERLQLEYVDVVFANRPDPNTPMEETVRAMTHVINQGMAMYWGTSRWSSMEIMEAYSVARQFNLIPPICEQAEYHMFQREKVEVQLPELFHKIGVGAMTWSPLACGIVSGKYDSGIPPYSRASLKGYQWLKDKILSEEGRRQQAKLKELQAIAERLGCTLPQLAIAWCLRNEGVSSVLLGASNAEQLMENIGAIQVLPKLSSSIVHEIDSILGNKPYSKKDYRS

| Compound | cell count [1] | inhibition [1] | inhibition of aggregation [2] | nuclei count [2] | inhibition [3] | nuclei count [3] | fluorescence slope [4] | NADPH fluorescence slope [5] | fluorescence slope [6] | inhibition [7] | inhibition [8] |
| --- | --- | --- | --- | --- | --- | --- | --- | --- | --- | --- | --- |
| Cc1ccc(CNC(=O)C2CCN(S(=O)(=O)c3c(C)noc3C)CC2)cc1 | 475 | 4.8% (inactive) | 14% (inactive) | 91.5% | -2.1% (inactive) | 104% | -0.493 (inactive) | 8.6e-05 (inactive) | 0.00571 (inactive) | -1.36% (inactive) | 6.94% (inactive) |
| COc1ccccc1-c1noc(-c2ccco2)n1 | 691 | 7.2% (inactive) | 16.8% (inactive) | 82.3% | 6% (inactive) | 101% | -0.554 (inactive) | -4.8e-05 (inactive) | 0.00616 (inactive) | -44.2% (inactive) | -96.7% (inactive) |
| O=C(Cc1ccc(Br)cc1)N1CCCCCC1 | 358 | -0.2% (inactive) | 1.7% (inactive) | 99.5% | -68.6% (inactive) | 99.7% | -0.657 (inactive) | 1.8e-05 (inactive) | 0.00369 (inactive) | -33.9% (inactive) | -69.5% (inactive) |
| Cn1c(=O)[nH]c(=O)c2c1nc(N1CCNCC1)n2Cc1cccc2ccccc12 | 387 | 1.1% (inactive) | 13.1% (inactive) | 99.6% | -83.1% (inactive) | 106% | -0.59 (inactive) | -5.5e-05 (inactive) | 0.00615 (inactive) | 13.2% (inactive) | 28.8% (inactive) |
| Cc1ccc2nc(SC(C)C(=O)N3CCCC3)[nH]c2c1 (stereo unspecified) | 467 | 0% (inactive) | 9.4% (inactive) | 75.7% | -59.3% (inactive) | 112% | -0.478 (inactive) | 6e-05 (inactive) | 0.00661 (inactive) | -21.2% (inactive) | -39.7% (inactive) |
| COc1ccccc1CNC(=O)C1CCN(S(=O)(=O)N2CCCCC2)CC1 | 571 | -1.8% (inactive) | 4.5% (inactive) | 102% | -44.6% (inactive) | 89.6% | -0.426 (inactive) | -3.4e-05 (inactive) | 0.00585 (inactive) | 14% (inactive) | 21.7% (inactive) |
| COc1ccc(OC)c(N(CC(=O)N2CCN(c3cc(Cl)ccc3C)CC2)S(C)(=O)=O)c1 | 497 | -7.3% (inactive) | 23.1% (inactive) | 61.4% | -13.6% (inactive) | 105% | -0.572 (inactive) | -5.2e-05 (inactive) | 0.00582 (inactive) | 17% (inactive) | 24.6% (inactive) |
| CC(C)(C)NC(=O)C(c1ccco1)N(C(=O)Cn1nnc(-c2ccc(F)cc2)n1)c1ccccc1 (stereo unspecified) | 422 | 9.2% (inactive) | -1.8% (inactive) | 99.8% | -146% (inactive) | 122% | -0.551 (inactive) | 8.1e-06 (inactive) | 0.00525 (inactive) | 15.8% (inactive) | 26.6% (inactive) |
| CCN(CC)C(=O)CN(c1cc(Cl)ccc1OC)S(C)(=O)=O | 776 | -2.4% (inactive) | -2.7% (inactive) | 108% | 41.2% (inactive) | 96% | -0.577 (inactive) | 4.8e-07 (inactive) | 0.00573 (inactive) | 7.69% (inactive) | 10.1% (inactive) |
| CN(C)/C=c1\sc2c(C#N)cc(C(=O)c3ccc(Br)cc3)n2c1=O | 398 | 8.6% (inactive) | 5.6% (inactive) | 102% | 0.2% (inactive) | 102% | -0.439 (inactive) | -5.9e-05 (inactive) | -0.00984 (active) | -3.73% (inactive) | 19.1% (inactive) |
| CCCCn1c(CN2CCN(CCO)CC2)nc2ccccc21 | 611 | 6.2% (inactive) | -17.9% (inactive) | 112% | 44.3% (inactive) | 84.5% | -0.468 (inactive) | -0.000309 (inactive) | 0.00452 (inactive) | 2.03% (inactive) | 19.1% (inactive) |
| CCc1ccc2c(CN(CC)Cc3nc4ccccc4c(=O)[nH]3)cc(=O)oc2c1 | 530 | 1.4% (inactive) | 2% (inactive) | 114% | -23.3% (inactive) | 107% | -0.57 (inactive) | 5.5e-06 (inactive) | 0.00486 (inactive) | 17.1% (inactive) | 26.9% (inactive) |
| O=C(CSc1nc2ccc(Cl)cc2[nH]1)NCc1ccco1 | 273 | 17.8% (inactive) | -10.2% (inactive) | 109% | -3.9% (inactive) | 109% | -0.611 (inactive) | 1.5e-05 (inactive) | 0.00642 (inactive) | 17.9% (inactive) | 20.8% (inactive) |
| CC(C)(C)NC(=O)Nc1ccccc1C(N)=O | 657 | 1.6% (inactive) | -14.8% (inactive) | 108% | -34.5% (inactive) | 107% | -0.539 (inactive) | -8e-06 (inactive) | 0.0058 (inactive) | 3.23% (inactive) | -20.8% (inactive) |
| Cn1c(Cc2ccccc2)nnc1SCC(=O)NC1CCCCC1 | 327 | -2.3% (inactive) | -1% (inactive) | 94.8% | -136% (inactive) | 120% | -0.0696 (active) | -3.5e-05 (inactive) | 0.0079 (inactive) | 16.3% (inactive) | 0.751% (inactive) |
| Cn1c(=O)c(NC(=O)c2ccccc2)c2n(c1=S)CCCCC2 | 359 | -5.7% (inactive) | 13.7% (inactive) | 95.3% | -17% (inactive) | 107% | -0.57 (inactive) | -1.1e-05 (inactive) | 0.00647 (inactive) | 16.3% (inactive) | 20% (inactive) |
| CCc1ccc(NS(=O)(=O)c2cccs2)cc1 | 421 | 4.3% (inactive) | -18.3% (inactive) | 105% | -82% (inactive) | 109% | -0.634 (inactive) | 3e-06 (inactive) | 0.00357 (inactive) | -6.86% (inactive) | -9.13% (inactive) |
| Cn1c(=O)cc(SCC(=O)N2CCOCC2)c2ccc(Cl)cc21 | 442 | -3.9% (inactive) | -3.2% (inactive) | 89.4% | 52.1% (inactive) | 92.6% | -0.557 (inactive) | -5.8e-05 (inactive) | 0.00569 (inactive) | 15% (inactive) | 23.4% (inactive) |
| O=C1CN=C(Nc2cccc(C(F)(F)F)c2)N1C1CCCC1 | 421 | 4.8% (inactive) | -11% (inactive) | 107% | -375% (inactive) | 149% | -0.436 (inactive) | -0.000109 (inactive) | 0.00643 (inactive) | -11.3% (inactive) | -11.6% (inactive) |
| O=c1c2nnn(Cc3ccccc3)c2ncn1-c1ccccc1 | 522 | -8.6% (inactive) | 16.2% (inactive) | 86.9% | 9% (inactive) | 99% | -0.411 (inactive) | -8.2e-05 (inactive) | 0.00572 (inactive) | 14.3% (inactive) | 25.9% (inactive) |
| Cc1cccc(NC(=O)c2cc3n(n2)C(C(F)(F)F)CC(c2ccc4c(c2)OCO4)N3)c1 (stereo unspecified) | 555 | -6.9% (inactive) | 0.5% (inactive) | 82.7% | 45.8% (inactive) | 127% | -0.546 (inactive) | -3.2e-05 (inactive) | 0.00563 (inactive) | 25.3% (inactive) | 25.4% (inactive) |
| CCOc1ccc(NC(=O)CSc2nnnn2CC(=O)O)cc1 | 482 | -1.4% (inactive) | -19.1% (inactive) | 112% | -110% (inactive) | 122% | -0.561 (inactive) | -4.1e-05 (inactive) | 0.00555 (inactive) | 10.5% (inactive) | 14.4% (inactive) |
| O=C(NCCO)c1scc2c1OCCO2 | 572 | -12.8% (inactive) | 7.6% (inactive) | 97.2% | -15.2% (inactive) | 104% | -0.327 (inactive) | 6.5e-05 (inactive) | 0.00603 (inactive) | 16.6% (inactive) | 19.5% (inactive) |
| CCCCNC(=O)c1c(C)cc(=O)oc1C | 541 | -21.8% (inactive) | -12.9% (inactive) | 141% | -29% (inactive) | 106% | -0.531 (inactive) | -2.1e-05 (inactive) | 0.0056 (inactive) | 18.4% (inactive) | 14% (inactive) |
| Cc1ccc2[nH]c(=O)c(CN(CCCO)S(=O)(=O)c3c(C)ccc4nsnc34)cc2c1 | 334 | -2.5% (inactive) | -11.4% (inactive) | 103% | -54.5% (inactive) | 120% | -0.459 (inactive) | -3e-05 (inactive) | 0.00552 (inactive) | 11.1% (inactive) | 29.7% (inactive) |
| CSC(=O)CC(=O)NC(=O)c1ccccc1 | 373 | 0% (inactive) | -2.5% (inactive) | 90% | -76.9% (inactive) | 159% | -0.605 (inactive) | 1.1e-06 (inactive) | 0.00374 (inactive) | 7.05% (inactive) | 5.94% (inactive) |
